# GRK2 aptamer HTS: blocks RNA aptamer binding to human GRK2; bead flow cytometry, FAM-aptamer displacement from GRK2; actives 0.59% (n = 330,000); inhibition of aptamer binding, % at 10 µM;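 active means inhibition of aptamer binding above 40%, roughly 3 SD of noise, on plates passing a quality check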;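 further: median bead fluorescence of bound FAM aptamer so fluorescent compounds give negative values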
# Target sequence (P25098 whole entry, looked up): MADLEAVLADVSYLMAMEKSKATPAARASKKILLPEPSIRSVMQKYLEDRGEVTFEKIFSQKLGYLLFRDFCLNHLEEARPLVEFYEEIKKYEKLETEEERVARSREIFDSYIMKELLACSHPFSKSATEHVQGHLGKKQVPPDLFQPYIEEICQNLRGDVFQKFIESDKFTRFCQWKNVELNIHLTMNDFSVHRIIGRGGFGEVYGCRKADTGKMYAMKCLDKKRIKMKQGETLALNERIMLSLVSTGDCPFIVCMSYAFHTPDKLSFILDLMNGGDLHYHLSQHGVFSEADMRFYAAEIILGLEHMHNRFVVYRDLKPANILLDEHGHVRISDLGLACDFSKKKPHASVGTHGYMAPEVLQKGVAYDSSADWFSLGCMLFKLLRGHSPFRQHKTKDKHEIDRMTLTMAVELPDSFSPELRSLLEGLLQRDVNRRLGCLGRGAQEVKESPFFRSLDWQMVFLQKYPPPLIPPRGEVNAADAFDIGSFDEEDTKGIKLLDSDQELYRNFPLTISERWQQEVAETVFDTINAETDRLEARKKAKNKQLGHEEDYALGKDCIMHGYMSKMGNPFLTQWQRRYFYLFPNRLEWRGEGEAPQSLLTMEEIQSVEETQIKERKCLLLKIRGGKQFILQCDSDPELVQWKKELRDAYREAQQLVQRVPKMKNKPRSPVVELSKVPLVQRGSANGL
# LMPTP inh: blocks human LMPTP phosphatase; P24666; inhibition, % at 20 µM; recombinant LMPTP-A, OMFP fluorogenic substrate, fluorescence intensity; actives 0.22% (n = 360,000);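 active means compounds that cut the enzyme signal by at least half of the control window in the single-dose screen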
# Target sequence (P24666 whole entry, looked up): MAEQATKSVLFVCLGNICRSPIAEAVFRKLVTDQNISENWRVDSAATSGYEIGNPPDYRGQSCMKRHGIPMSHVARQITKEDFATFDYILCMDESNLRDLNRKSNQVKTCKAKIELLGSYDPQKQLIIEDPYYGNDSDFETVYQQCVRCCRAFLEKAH
#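 Test system – LMPTP-A enzyme · Amount – LMPTP-A at 0.625 nM final in the reaction · Buffer or medium – Bis-Tris pH 6.0, DTT, detergent · Reagent – OMFP 400 µM · Doses – single 20 µM dose · Schedule – reaction 50 min, room temperature, dark · Detection – fluorescence intensity of OMFP turnover product · Evaluation – percent inhibition versus substrate-only and uninhibited controls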
# Scp-1 inhibitor: blocks human Scp-1 phosphatase activity; Q9GZU7; Recombinant Scp1, phosphopeptide, malachite green phosphate absorbance; inhibition, % at 20 µM; actives 0.88% (n = 340,000); AID 493091;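 active means inhibition above about 50% at 20 µM, limit read from the data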
#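 Times: enzyme reaction 45 min at room temperature, colour 5 min, stabilisation 30 min. Material: SCP-1 catalytic fragment, aa 76-261. Medium: Acidic Tris acetate buffer with magnesium and detergent. Signal: colorimetric free-phosphate detection, absorbance 630 nm. Read-out basis: % inhibition of SCP-1 phosphate liberation. Reagent: Phosphorylated 17-residue peptide substrate.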
# DNMT1 inh: DNMT1 (human) enzyme inhibition; inhibition (reported as % activation of signal), % at 10 µM; P26358; actives 0.83% (n = 360,000); DNMT1 molecular beacon, Hinp1I cleavage, fluorescence; AID 588458; in the data active means inhibition above about 50%
# SUMO1 PPI mod: SUMO1-SIM interaction modulation. actives 0.33% (n = 360,000). inhibition, % at 20 µM. P63165. SUMO1 binding to a labelled peptide, TR-FRET, 1 h; in the data active means inhibition above about 37%
# STEP inh: inhibitors of human striatal-enriched phosphatase STEP; AID 588621; inhibition, % at 20 µM; P54829; recombinant STEP, OMFP fluorogenic substrate, fluorescence; actives 0.25% (n = 360,000);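 active means inhibition at 20 µM, scaled per plate between control wells, above about 37%, limit read from the data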
#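 material = STEP tyrosine phosphatase | reagent = fluorogenic phosphatase substrate OMFP at 25 µM final | doses = single compound dose of 20 µM, 1% DMSO final | schedule = 20 min reaction, room temperature, in the dark | measured by = fluorescence, 480/540 nm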
# GRK2 inh confirm: human GRK2 inhibition confirmation, cherry pick 1; shares compounds with GRK2 aptamer HTS; bead-bound GRK2, FAM-aptamer displacement, flow cytometry; aptamer displacement, % at 10 µM; actives 4% (n = 2,000);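 active means aptamer displacement above 40%, near three times the noise of non-fluorescent compounds, on plates passing quality checks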;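 further: negative values mostly reflect intrinsic compound fluorescence rather than true enhancement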
# Aptamer quench 1: fluorescent aptamer quenching in GRK2 counter-screen dose response; shares compounds with GRK2 aptamer HTS; Fluorescent RNA aptamer beads, flow cytometry; active compounds read high; fluorescence change (kMESF span), kMESF (no concentration beside the values); 110 tested, under 10 active; AID 504521;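 active means compounds whose bead fluorescence drops by more than 37 kMESF across the dose range, marking them as dye quenchers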
# Aptamer quench SP: counter-screen for GRK2 aptamer inhibitors: fluorescent aptamer quenchers | shares compounds with GRK2 aptamer HTS | Carboxyfluorescein RNA aptamer on beads, flow cytometry quenching; active compounds read low | fluorescence response (% of DMSO), % at 10 µM | 2,000 tested, under 10 active | AID 504580;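 active means compounds that quench the bead-bound fluorescent RNA probe, cutting fluorescence to under half of the solvent control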;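 further: counterscreen run without GRK2 so only probe quenching by compound is measured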
# GRK2 CP2: confirmation of human GRK2 inhibitors binding RNA aptamer site; AID 504782; shares compounds with GRK2 aptamer HTS; bead-bound GRK2, FAM-aptamer displacement, flow cytometry; inhibition of aptamer binding, % at 10 µM; 360 tested, under 10 active;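 active means inhibition of aptamer binding above 40%, about triple the noise seen with nonglowing compounds, on plates passing quality control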;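 further: negative values mostly come from compounds that fluoresce themselves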
# Aptamer quench 2: counter-screen for GRK2 aptamer inhibitors: fluorescent aptamer quenchers | shares compounds with GRK2 aptamer HTS | Streptavidin beads, FAM-RNA aptamer fluorescence quenching, flow cytometry | change in fluorescence (kMESF span), kMESF (test concentration not listed) | 25 tested, under 10 active;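 active means compounds quenching the bead-bound labeled aptamer, with fluorescence dropping by more than 37 kMESF over the dose range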
# FAM quench CP2: quenches fluorescent RNA aptamer, GRK2 hit artifact | shares compounds with GRK2 aptamer HTS | carboxyfluorescein RNA aptamer beads, flow cytometry quenching; active compounds read low | fluorescence response vs DMSO, % at 10 µM | 360 tested, under 10 active;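 active means response vs DMSO under 50%, meaning signal dropped by over half, treated as fluorescence quencher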;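 further: labelled aptamer on streptavidin beads without GRK2 as a quench counter-screen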
# FAM quench DR: quenches fluorescent RNA aptamer, GRK2 hit artifact; Bead-bound FAM RNA aptamer fluorescence quenching, flow cytometry; active compounds read low; fluorescence ratio to DMSO, % at 11.1 µM; 35 tested, under 10 active; shares compounds with GRK2 aptamer HTS; AID 588496;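 active means compounds that dim the fluorescent label, raw bead signal shifting by over 33 units between lowest and highest dose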
# Scp1 confirm: Scp-1 (human) inhibition, single-dose confirmed. shares compounds with Scp-1 inhibitor. recombinant SCP-1 catalytic domain, phosphate release, malachite green absorbance. inhibition, % at 20 µM. actives 61% (n = 2,500)
# Scp-1 MG ctr: colorimetric interference in Scp-1 counter-screen; AID 540313; 2,500 tested, under 10 active; apparent inhibition (interference), % at 20 µM; Colorimetric interference counterscreen, malachite green absorbance 630 nm; shares compounds with Scp-1 inhibitor;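 further: compounds added after enzyme reaction finished so only phosphate colour detection is probed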
# Scp1 DSF: binds human Scp-1, shifting its melting temperature. shares compounds with Scp-1 inhibitor. Recombinant SCP1, Sypro Orange thermal shift Tm. thermal shift relative to vanadate control, % at 40 µM. actives 25% (n = 1,500). AID 540329;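 active means substances whose mean melting-temperature shift, as a percentage of the reference inhibitor's shift, reaches about 5.3%, limit read from the data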
# Beacon interf DR: beacon fluorescence artifact, dose response counter-screen; shares compounds with DNMT1 inh; IC50, µM; 200 tested, under 10 active; AID 602382; molecular beacon fluorescence, spectral interference counter-screen; call rule not given here
# DNMT1 inh conf: DNMT1 inhibition confirmation, single concentration; AID 602385; shares compounds with DNMT1 inh; DNMT1 molecular beacon HinP1I cleavage, fluorescence; inhibition, % at 10 µM; actives 8% (n = 2,300);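 active means average inhibition of at least 30% in the single-concentration confirmation test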
# DNMT1 interf: counter-screen for DNMT1 inhibitors: spectral interference. activation (fluorescence interference), % at 10 µM. AID 602387. shares compounds with DNMT1 inh. DNMT1 molecular beacon spectral interference counterscreen, fluorescence 485/520. actives 1% (n = 2,300);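 active means activation of at least 30% at 10 µM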;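 further: DNMT1 catalytic domain with a HinP1I cleavage step and a FAM/dabcyl DNA beacon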
# Hits are given with their value; – = inactive; · = no result given. In the library only some 2.2% were active in any assay of this set; here they are far more common.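 How the source made its calls, unless noted: active means inhibition of at least 30% at 20 µM; inactive means the rest.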
SMILES,GRK2 aptamer HTS,LMPTP inh,Scp-1 inhibitor,DNMT1 inh,SUMO1 PPI mod,STEP inh,GRK2 inh confirm,Aptamer quench 1,Aptamer quench SP,Scp1 confirm,Scp-1 MG ctr,Scp1 DSF,DNMT1 inh conf,DNMT1 interf,others
CC1=C(C(=O)N2CCCCCC2)CC(CC(=O)NCc2cccs2)C(=O)N1Cc1ccccc1 (stereo unspecified),·,–,·,–,–,–,·,·,·,·,·,·,·,·,
CC(=O)Nc1nc2c(ccc3ccccc32)s1,–,–,72,–,–,–,·,·,·,–,–,·,·,·,GRK2 CP2=–;FAM quench CP2=–
C=C(C)C(=O)Nc1cccc(C2=NOC3(C2)C[C@H](C(N)=O)N(C(=O)/C=C/C)C3)c1 (stereo partly specified),70,–,66,99,60,–,50,–,–,57,–,–,·,·,
Cc1cc(C)c(NC(=O)CN2C(=O)NC3(CCc4ccccc43)C2=O)c(Cl)c1 (stereo unspecified),–,–,–,–,–,–,·,·,·,·,·,·,·,·,
O=C1NC(Cc2ccccc2)c2nc3cc(F)ccc3c(=O)n2-c2ccccc21 (stereo unspecified),–,·,·,·,·,·,·,·,·,·,·,·,·,·,
O=C(Nc1ccccc1)Nc1cccc(C(F)(F)F)c1,–,–,–,–,–,–,·,·,·,·,·,·,·,·,
COc1cccc(OC)c1OC(=O)C1CC(=O)N(c2ccc3c(c2)OCCO3)C1 (stereo unspecified),–,–,–,52.7,–,–,·,·,·,·,·,·,–,–,GRK2 CP2=–;FAM quench CP2=–
CCSc1nc2c(c(=O)[nH]c(=O)n2C)n1C/C=C(/C)Cl,–,–,–,–,–,–,·,·,·,·,·,·,·,·,
COc1ccc(CC(=O)NNC(=O)COc2ccc(C)cc2)cc1S(=O)(=O)N1CCOCC1,–,–,–,–,–,–,·,·,·,·,·,·,·,·,
COc1ccccc1C(=O)Nc1c2c(nn1-c1ccc(Cl)cc1)CS(=O)(=O)C2,44,–,50,–,–,–,·,·,·,–,–,·,·,·,GRK2 CP2=–;FAM quench CP2=–
COC(=O)c1sc(N)nc1CCNC(=O)OC(C)(C)C,·,–,·,·,–,·,·,·,·,·,·,·,·,·,
CCc1cccc(NC(=O)CCS(=O)(=O)c2ccc(Br)cc2)c1,93.0,–,86.2,87.6,–,–,72.8,–,–,64.8,–,–,–,–,Aptamer quench 2=–
C=C(C)C(=O)Nc1cccc(C2=NOC3(C2)C[C@H](C(N)=O)N(C(=O)c2ccccc2)C3)c1 (stereo partly specified),48.0,–,87.8,90.8,–,–,–,–,–,65.1,–,–,–,–,
O=C(NCC1CCCCC1)c1ccc2nc([C@@H]3O[C@H](CO)[C@H](O)[C@H](O)[C@H]3O)[nH]c2c1,·,–,·,–,–,–,·,·,·,·,·,·,·,·,
CCOC(=O)C(C)N1C(=O)S/C(=C\c2ccc(-c3ccccc3C(=O)O)o2)C1=O (stereo unspecified),84.0,–,51.9,100.4,46.5,–,71.3,–,–,53.5,–,10.6,45.1,–,Beacon interf DR=–
O=C(O)c1ccc(-n2cccc2/C=N\NC(=O)c2cc3cc(Br)ccc3o2)cc1,58.0,–,80.5,101.8,83.5,–,–,·,–,·,·,·,75.1,–,Beacon interf DR=–
O=c1nc(Nc2ccc(Br)cc2)sc2ccc([N+](=O)[O-])cc12,42,–,–,54,–,–,–,·,–,·,·,·,–,–,
Cc1nnc(SCC(=O)Nc2ccc3[nH]c(=O)[nH]c3c2)s1,–,–,–,–,–,–,·,·,·,·,·,·,·,·,
COc1cccc(Cn2c(=S)[nH]c3ccc(N4CCOCC4)cc3c2=O)c1,43,–,–,–,–,–,–,·,–,·,·,·,·,·,
O=C(COC(=O)c1cccc(S(=O)(=O)N2CCN(c3ccccc3)CC2)c1)NCc1ccco1,–,–,66,68,–,–,·,·,·,58,–,–,–,–,
C=C(C)C(=O)Nc1cccc(C2=NOC3(C2)C[C@@H](C(N)=O)N(C(=O)/C=C/CC)C3)c1 (stereo partly specified),61.0,–,69.0,109.2,63.7,–,41.2,–,–,56.5,–,–,42.2,–,Beacon interf DR=–
C=C(C)C(=O)Nc1cccc(C2=NOC3(C2)C[C@@H](C(N)=O)N(C(=O)C(=C)C)C3)c1 (stereo partly specified),75.0,–,70.4,103.2,63.3,–,43.2,–,–,62.0,–,–,59.6,–,Beacon interf DR=–

# Compound activity: PubChem, several laboratories
